Test results as given in ChEMBL document CHEMBL2021916, “Aflaquinolones A-G: secondary metabolites from marine and fungicolous isolates of Aspergillus spp” (J Nat Prod, 2012).

Experiments:
B16-F10 = assay: Cytotoxicity against mouse B16F10 cells after 48 hrs by EZ-CyTox enhanced cell viability assay; format: functional, cell-based; conditions: B16-F10, 48 h
How it was run: (§1)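 Seeding densities: K562 3 × 10⁴, B16F10 3 × 10³, HL-60 1 × 10⁵, MDA-MB-231 5 × 10³ and Hep3B 5 × 10³ cells per well. Cells were exposed for 48 h to test compounds supplied as DMSO solutions. Viability was read with the EZ-CyTox enhanced cell viability kit as absorbance at 450 nm.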

K562 = assay: Cytotoxicity against human K562 cells after 48 hrs by EZ-CyTox enhanced cell viability assay; format: functional, cell-based; conditions: K562, 48 h; how it was run: as §1
MDA-MB-231 = assay: Cytotoxicity against human MDA-MB-231 cells after 48 hrs by EZ-CyTox enhanced cell viability assay; format: functional, cell-based; conditions: MDA-MB-231, 48 h; how it was run: as §1
HL-60 = assay: Cytotoxicity against human HL60 cells after 48 hrs by EZ-CyTox enhanced cell viability assay; format: functional, cell-based; conditions: HL-60, 48 h; how it was run: as §1
[1] = Cytotoxicity against human Hep3B cells after 48 hrs by EZ-CyTox enhanced cell viability assay; format: functional, cell-based, Hep 3B2; how it was run: as §1

Measured: IC50

CO[C@@H]1C(=O)Nc2ccc(/C=C/[C@]3(C)CCC(=O)[C@@H](C)C3)c(O)c2[C@@]1(O)c1ccccc1 [AFLAQUINOLONE A]
> 80 µM: B16-F10 | K562 | MDA-MB-231 | HL-60 | [1]

CO[C@@H]1C(=O)Nc2ccc(/C=C/[C@]3(C)CC[C@@H](O)[C@@H](C)C3)c(O)c2[C@@]1(O)c1ccccc1 [AFLAQUINOLONE B]
> 80 µM: B16-F10 | K562 | MDA-MB-231 | HL-60 | [1]

CO[C@@H]1C(=O)Nc2ccc(/C=C/[C@@]3(C)CCC(=O)[C@H](C)C3)c(O)c2[C@@]1(O)c1ccccc1 [AFLAQUINOLONE C]
> 80 µM: B16-F10 | K562 | MDA-MB-231 | HL-60 | [1]

CO[C@@H]1C(=O)Nc2cccc(O)c2[C@@]1(O)c1ccccc1 [AFLAQUINOLONE E]
> 80 µM: B16-F10 | K562 | MDA-MB-231 | HL-60 | [1]

O=C1Nc2ccccc2[C@@](O)(c2ccccc2)[C@@H]1O [AFLAQUINOLONE F]
> 80 µM: B16-F10 | K562 | MDA-MB-231 | HL-60 | [1]

O=C1Nc2ccccc2[C@@](O)(c2ccccc2)[C@H]1O [AFLAQUINOLONE G]
> 80 µM: B16-F10 | K562 | MDA-MB-231 | HL-60 | [1]
